Source: PubChem (Broad Institute)
SIRT5 block – SIRT5 desuccinylase inhibitors, primary screen, biochemical, fluorescence imaging, single point, set 5. inhibition, % at 15 µM. NAD-dependent protein deacylase sirtuin-5, mitochondrial (Homo sapiens), Q9NXA8. AID 652115, 2013. Purified SirT5, succinyl-peptide AMC, trypsin-coupled fluorescence. actives 1.1% (n = 330,000); in the data active = inhibition above about 15%
Target sequence (Q9NXA8 whole entry, looked up): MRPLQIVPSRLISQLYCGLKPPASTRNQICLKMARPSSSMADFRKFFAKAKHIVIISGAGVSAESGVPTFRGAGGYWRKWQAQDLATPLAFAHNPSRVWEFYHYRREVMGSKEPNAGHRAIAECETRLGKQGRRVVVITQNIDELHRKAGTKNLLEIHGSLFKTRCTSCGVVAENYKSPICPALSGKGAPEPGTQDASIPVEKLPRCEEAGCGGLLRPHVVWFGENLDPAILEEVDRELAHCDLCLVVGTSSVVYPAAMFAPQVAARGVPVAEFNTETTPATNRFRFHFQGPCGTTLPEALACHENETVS
ARNT TACC3 PPI – disruptors of ARNT/TACC3 protein interaction, primary screen, biochemical, AlphaScreen, single concentration | Transforming acidic coiled-coil-containing protein 3 (Homo sapiens), Q9Y6A5 | AlphaScreen His-ARNT PAS-B/GST-TACC3 binding, luminescence; TACC3 fragment carries E629A point mutation | inhibition, % at 9.99 µM | actives 0.66% (n = 390,000) | AID 623870, 2012;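 active = mean inhibition of replicates at least 50% and at least half of replicates each reaching 50%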;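 note: 0% = complete ARNT plus TACC3 wells and 100% = ARNT alone without TACC3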
DENV2 CPE rescue – inhibitors of DENV2 cytopathic effect, primary screen, cell-based, plate reader, single concentration; DENV2-infected cells, cytopathic effect rescue; CPE inhibition, % at 9.99 µM; actives 1.7% (n = 350,000); AID 651640, 2012; in the data active = CPE inhibition above about 20%, passing the limit was not always enough; tested in BHK-21 cells;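 note: 0% = median of neutral control wells and 100% = median of positive control wells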
FGF22 binding – binders of human FGF22 protein, primary screen, FGF22 synaptogenesis inhibitor project, biophysical, thermal shift, single point; actives 1.5% (n = 340,000); Fibroblast growth factor 22 (Homo sapiens), Q9HCT0; recombinant FGF22 thermal shift, SYPRO orange fluorescence; percent of sucrose octasulfate shift, DMSO zero; activity (Tm shift, normalised), % at 9.99 µM;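 active = mean Tm shift, scaled 0 neutral to 100 positive control, at about 1.3% or above, every replicate too, limit read from the data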
Target sequence (Q9HCT0 whole entry, looked up): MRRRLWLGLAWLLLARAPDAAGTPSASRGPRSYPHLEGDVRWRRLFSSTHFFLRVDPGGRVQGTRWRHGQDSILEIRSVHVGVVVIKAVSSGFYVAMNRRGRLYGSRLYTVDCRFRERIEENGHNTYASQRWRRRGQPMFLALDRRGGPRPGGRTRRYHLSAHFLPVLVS
Xi reactivation – activators of inactive X chromosome reactivation, primary screen, imaging, XiGFP fibroblasts, GFP high-content imaging, set 2. XiGFP mouse fibroblasts, % GFP-positive cells imaging, 3 d; cells co-treated with 5-aza-dC sensitizer; scaled so ellipticine positive control = 100%. activation, % at 7.58 µM. actives 0.055% (n = 360,000);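 active = mean normalized replicate activation at least 10% and every replicate at or above 10%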;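 note: 0% = median of on-plate neutral control wells and 100% = ellipticine 6 µM median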
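Assay system – SV40-immortalized XiGFP fibroblast cells, line 68-5-11 · Buffer or medium – DMEM supplemented with 5-aza-dC as sensitizing agent · Dosing – one concentration, pinned · Benchmarks – positive control ellipticine, 6 µM final · Times – 3 days compound exposure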
FN deposition inh – inhibitors of fibronectin matrix deposition, primary screen, AH1F cells, Alexa488-fibronectin fluorescence, plate reader. AH1F fibroblasts, overnight. inhibition, % at 12.6 µM. actives 0.086% (n = 350,000);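 active = mean inhibition across replicates of 30% or more, regardless of how many single replicates reach that level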;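 note: positive control wells lacked labelled fibronectin entirely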
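Test system: AH1F fibroblast monolayer depositing Alexa488-labelled fibronectin into matrix. Input: 10000 cells per well. Technique: fluorescence, ex 485 nm, em 525 nm. Buffer or medium: DMEM plus 2% serum, read in PBS. Timing: 1 h cell adhesion before compound, then overnight fibronectin incubation. Compound: single dose, pinned. Read-out basis: inhibition from reduced deposited-fibronectin fluorescence.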
Starred values were filed as active, the others as inactive; ! = not confirmed by another sample. An excerpt weighted towards active compounds, which were near 3.8% of everything screened.

`O=C(C[C@@H]1C[C@H]2c3cc(NC(=O)C4CCC4)ccc3O[C@H]2[C@@H](CO)O1)NCc1ccccc1` gave SIRT5 block 0, ARNT TACC3 PPI -10, DENV2 CPE rescue 11, FGF22 binding 0, Xi reactivation 0 and FN deposition inh 0.
`Cn1c(N)c(C(=O)CSc2nnc(C3CC3)n2N)c(=O)n(C)c1=O` gave SIRT5 block 19*, DENV2 CPE rescue 11, FGF22 binding 0, Xi reactivation 0 and FN deposition inh -3.
Screening COc1ccc(OC)c(-c2nnc3n2N=C(c2ccc(OC)c(OC)c2)CS3)c1 returned SIRT5 block 3, ARNT TACC3 PPI 18, DENV2 CPE rescue 31*, FGF22 binding 0, Xi reactivation 1 and FN deposition inh -17.
`C/C=C/c1ccc2c(c1)O[C@H](CN(C)C(=O)Nc1cc(F)ccc1F)[C@@H](C)CN([C@@H](C)CO)S2(=O)=O` gave SIRT5 block 5, ARNT TACC3 PPI 4, DENV2 CPE rescue 20, FGF22 binding 0 and Xi reactivation 0.
`C[C@H](CO)N1C[C@H](C)[C@H](CN(C)Cc2cccc(C(F)(F)F)c2)OCc2cn(nn2)CCCC1=O` gave SIRT5 block 1, ARNT TACC3 PPI -1, DENV2 CPE rescue -1, FGF22 binding 0, Xi reactivation 0 and FN deposition inh 15.
Screening CS(=O)(=O)N1CCN(c2ccccc2NC(=S)NC(=O)c2cccs2)CC1 returned SIRT5 block 0, ARNT TACC3 PPI -1, DENV2 CPE rescue -1, FGF22 binding 43*, Xi reactivation 0 and FN deposition inh 6.
For COc1ccc(NC(=O)N(C)C[C@H]2OCCCC[C@@H](C)Oc3ccc(NC(=O)Nc4ccc5c(c4)OCO5)cc3C(=O)N([C@@H](C)CO)C[C@H]2C)cc1 the results were SIRT5 block 12, ARNT TACC3 PPI 6, DENV2 CPE rescue 70*, FGF22 binding 0 and Xi reactivation 0.
`COCCNC(=O)C[C@@H]1C=C[C@H](NS(=O)(=O)c2ccc(C)cc2)[C@H](CO)O1` gave SIRT5 block 2, ARNT TACC3 PPI -5, DENV2 CPE rescue -4, FGF22 binding 0, Xi reactivation 0 and FN deposition inh -11.
Screening CC1CCc2c(C(=O)NCc3cccnc3)csc2C1 (configuration not stated) returned SIRT5 block -3, ARNT TACC3 PPI 18, DENV2 CPE rescue inconclusive, FGF22 binding 43*, Xi reactivation 0 and FN deposition inh -6.
`O=C(C[C@@H]1C=C[C@@H](NC(=O)Cc2ccccn2)[C@@H](CO)O1)NCCc1ccncc1` gave SIRT5 block 0, ARNT TACC3 PPI -11, DENV2 CPE rescue 6, FGF22 binding 1, Xi reactivation 0 and FN deposition inh -5.
For CCN(Cc1ccccc1)c1ccc(/C=N/N=C(N)N)cc1 the results were SIRT5 block -4, ARNT TACC3 PPI 25, DENV2 CPE rescue 1, FGF22 binding 0, Xi reactivation 0 and FN deposition inh 5.
C[C@@H]1CN([C@@H](C)CO)C(=O)c2cc(-c3ccc(C#N)cc3)cnc2O[C@@H]1CN(C)C(=O)Nc1ccc(C(F)(F)F)cc1 was read as SIRT5 block 7, ARNT TACC3 PPI 1, DENV2 CPE rescue inconclusive, FGF22 binding -1, Xi reactivation -1 and FN deposition inh -1.
Screening C[C@@H]1CN([C@H](C)CO)C(=O)c2cc(NS(=O)(=O)c3cccs3)ccc2O[C@@H](C)CCCCO[C@@H]1CN(C)C(=O)C1CCCCC1 returned SIRT5 block 6, DENV2 CPE rescue -5, FGF22 binding 0 and Xi reactivation 0.
CCOC(=O)[C@@H]1[C@H]2COc3ccc(Br)cc3[C@@H]2N2C(=O)N(c3ccc(C)cc3)C(=O)[C@]12C was read as ARNT TACC3 PPI 0, DENV2 CPE rescue 51*, FGF22 binding 0, Xi reactivation 0 and FN deposition inh -2.
Screening CC[n+]1c(/C=C2\Sc3ccccc3N2C)ccc2cccc(C)c21 returned SIRT5 block 5, ARNT TACC3 PPI 16, DENV2 CPE rescue 11, FGF22 binding 0, Xi reactivation 105* and FN deposition inh -91.
Cc1ccc(S(=O)(=O)N(C)C[C@H]2OCCCC[C@H](C)Oc3ccc(NS(=O)(=O)c4ccc(Cl)cc4)cc3C(=O)N([C@@H](C)CO)C[C@@H]2C)cc1 was read as SIRT5 block 24*, ARNT TACC3 PPI 6, DENV2 CPE rescue -2, FGF22 binding 0, Xi reactivation 0 and FN deposition inh -8.
`COc1ccc2c(c1)[C@H]1[C@H](CO2)[C@H](c2ccccc2)[C@]2(C)C(=O)Nc3ccc(Cl)cc3C(=O)N12` gave ARNT TACC3 PPI 1, DENV2 CPE rescue 33*, FGF22 binding 0, Xi reactivation 0 and FN deposition inh 6.
For CC1=NN(c2ccc(C)cc2)C(=O)/C1=C\C=C\c1ccccc1 the results were SIRT5 block -2, DENV2 CPE rescue -3, FGF22 binding 0, Xi reactivation 0 and FN deposition inh 3.
CC(C)[C@H]1C(=O)NCCC=CC[C@H](C)Oc2ccccc2C(=O)N1C (mixture of isomers) was read as Xi reactivation 0 and FN deposition inh 4.
Cc1ccc(NC(=O)c2[nH]cnc2C(=O)NN)cc1 was read as SIRT5 block -3, ARNT TACC3 PPI -1, DENV2 CPE rescue 7, FGF22 binding 0, Xi reactivation 0 and FN deposition inh -14.
`Cc1nn(C)c(C)c1CNC(=O)Nc1ccc(Cl)cc1` gave SIRT5 block 3, ARNT TACC3 PPI -6, DENV2 CPE rescue -10, FGF22 binding 0, Xi reactivation 0 and FN deposition inh 1.
Cc1cc(NC(=O)c2ccc([N+](=O)[O-])cc2)n(CCC#N)n1 was read as SIRT5 block -1, ARNT TACC3 PPI -5, DENV2 CPE rescue 43*, FGF22 binding 0, Xi reactivation 0 and FN deposition inh 4.
For O=C(C[C@@H]1CC[C@@H]2[C@H](COC[C@@H](O)CN2Cc2nccs2)O1)N1CCC(Cc2ccccc2)CC1 the results were ARNT TACC3 PPI 15, DENV2 CPE rescue -3, FGF22 binding 0, Xi reactivation 0 and FN deposition inh 9.
For O=C(Nc1ccc(F)c(Cl)c1)Nn1cnnc1 the results were SIRT5 block -1, ARNT TACC3 PPI 5, DENV2 CPE rescue 76*, FGF22 binding 0, Xi reactivation 0 and FN deposition inh -2.
For O=C(NC[C@H]1[C@H](c2ccccc2)[C@@H](CO)N1Cc1ccccn1)C1CCCC1 the results were SIRT5 block 1, ARNT TACC3 PPI 18, DENV2 CPE rescue 3, FGF22 binding 0, Xi reactivation 0 and FN deposition inh -3.
